Measured values published in ChEMBL document CHEMBL3992532, “Structure-Based Design of Macrocyclic Factor XIa Inhibitors: Discovery of the Macrocyclic Amide Linker” (J Med Chem, 2017).

Legend:
Coagulation factor XI = Coagulation factor XI (Homo sapiens, UniProt P03951); test: Inhibition of human coagulation factor 11a using pyroGlu-Pro-Arg-pNA as substrate after 10 to 120 mins at 37 degC by spectrophotometric method
Method in brief: (§1)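 Purified human proteases, 37 °C; reaction started by adding enzyme to substrate (up to 4× Km) ± inhibitor; compound from DMSO, 1% DMSO final except where noted. […] Buffers: FXIa, chymotrypsin, tPA, plasmin, urokinase in 50 mM HEPES pH 7.4, 145 mM NaCl, 5 mM KCl, 0.1% PEG 8000; FXa, thrombin, trypsin, plasma kallikrein, aPC in 100 mM Na phosphate pH 7.4, 200 mM NaCl, 0.5% PEG 8000; FIXa in 50 mM Tris pH 7.4, 100 mM NaCl, 5 mM CaCl2, 0.5% PEG 8000, 2% DMSO.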

Plasma = test: Anticoagulant activity in human plasma assessed as concentration required to produce 50% increase in activated partial thromboplastin time; assay type: functional
Method in brief: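 Citrated (one-tenth volume 0.11 M) plasma from healthy volunteers, spun 2,000 g 10 min, kept on ice; 10 mM DMSO stock diluted in plasma, up to 7 concentrations; aPTT on automated coagulometer, duplicates as mean ratio to baseline; EC1.5x (50% prolongation) by linear interpolation, as total plasma concentration.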

Coagulation factor VII = target: T1, Coagulation factor VII (Homo sapiens, UniProt P08709); test: Inhibition of human coagulation factor 7a using H-(D)-Ile-Pro-Arg-pNA as substrate after 10 to 120 mins at 25 degC by spectrophotometric method
T1 sequence (P08709 whole entry): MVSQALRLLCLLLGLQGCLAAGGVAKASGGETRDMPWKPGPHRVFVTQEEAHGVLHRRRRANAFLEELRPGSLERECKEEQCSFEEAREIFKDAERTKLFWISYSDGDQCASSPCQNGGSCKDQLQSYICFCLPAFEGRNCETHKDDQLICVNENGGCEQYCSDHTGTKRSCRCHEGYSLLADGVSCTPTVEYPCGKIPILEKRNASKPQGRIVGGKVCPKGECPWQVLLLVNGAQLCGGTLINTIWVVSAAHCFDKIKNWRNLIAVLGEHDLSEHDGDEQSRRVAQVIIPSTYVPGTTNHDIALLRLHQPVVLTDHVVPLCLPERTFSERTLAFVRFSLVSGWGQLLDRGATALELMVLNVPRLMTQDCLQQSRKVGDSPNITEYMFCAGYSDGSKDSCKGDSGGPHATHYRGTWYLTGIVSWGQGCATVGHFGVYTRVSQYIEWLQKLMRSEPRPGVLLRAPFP

Coagulation factor IX = Coagulation factor IX (Homo sapiens, UniProt P00740); test: Inhibition of human coagulation factor 9a using methylsulfonyl-D-cyclohexylglycyl-Gly-Arg-AMC as substrate after 10 to 120 mins at 37 degC by spectrophotometric method; method in brief: as §1
Coagulation factor X = Coagulation factor X (Homo sapiens, UniProt P00742); test: Inhibition of human coagulation factor 10a using N-benzoyl-Ile-Glu-(OH,OMe)-Gly-Arg-pNA as substrate after 10 to 120 mins at 37 degC by spectrophotometric method; method in brief: as §1
Coagulation factor XII = target: T2, Coagulation factor XII (Homo sapiens, UniProt P00748); test: Inhibition of human coagulation factor 12a using H-(D)-CHT-Gly-Arg-pNA as substrate after 10 to 120 mins at 25 degC by spectrophotometric method
T2 sequence (P00748 whole entry): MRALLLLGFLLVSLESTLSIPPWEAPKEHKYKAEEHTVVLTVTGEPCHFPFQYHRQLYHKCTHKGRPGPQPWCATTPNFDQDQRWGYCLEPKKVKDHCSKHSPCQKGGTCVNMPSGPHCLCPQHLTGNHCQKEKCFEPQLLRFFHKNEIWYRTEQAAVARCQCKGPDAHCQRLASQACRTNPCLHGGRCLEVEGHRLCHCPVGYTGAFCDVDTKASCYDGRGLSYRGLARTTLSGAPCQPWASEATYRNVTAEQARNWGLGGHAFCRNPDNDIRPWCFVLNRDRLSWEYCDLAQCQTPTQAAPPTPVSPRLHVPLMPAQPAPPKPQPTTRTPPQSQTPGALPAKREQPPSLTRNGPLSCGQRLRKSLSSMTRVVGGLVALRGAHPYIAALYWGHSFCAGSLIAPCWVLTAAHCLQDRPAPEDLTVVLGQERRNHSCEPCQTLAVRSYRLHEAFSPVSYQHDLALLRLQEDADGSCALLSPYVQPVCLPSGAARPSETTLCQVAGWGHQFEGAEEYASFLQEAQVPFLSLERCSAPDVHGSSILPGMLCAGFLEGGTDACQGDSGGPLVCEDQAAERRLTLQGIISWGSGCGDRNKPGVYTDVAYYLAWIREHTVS

Prothrombin = Prothrombin (Homo sapiens, UniProt P00734); test: Inhibition of human thrombin using pyroGlu-Pro-Arg-pNA as substrate after 10 to 120 mins at 37 degC by spectrophotometric method; method in brief: as §1
[1] = Inhibition of human trypsin using N-benzoyl-Ile-Glu-(OH,OMe)-Gly-Arg-pNA as substrate after 10 to 120 mins at 37 degC by spectrophotometric method; method in brief: as §1
Plasma kallikrein = Plasma kallikrein (Homo sapiens, UniProt P03952); test: Inhibition of human plasma kallikrein using H-(D)-Pro-Phe-Arg-pNA as substrate after 10 to 120 mins at 37 degC by spectrophotometric method; method in brief: as §1
[2] = target: Vitamin K-dependent protein C (Homo sapiens, UniProt P04070); test: Inhibition of human activated protein C using pyroGlu-Pro-Arg-pNA as substrate after 10 to 120 mins at 37 degC by spectrophotometric method; method in brief: as §1
Plasminogen = Plasminogen (Homo sapiens, UniProt P00747); test: Inhibition of human plasmin using H-(D)-Val-Leu-LyspNA as substrate after 10 to 120 mins at 37 degC by spectrophotometric method; method in brief: as §1
[3] = target: Tissue-type plasminogen activator (Homo sapiens, UniProt P00750); test: Inhibition of human tissue plasminogen activator using methylsulfonyl-D-cyclohexylalanyl-GlyArg-pNA as substrate after 10 to 120 mins at 37 degC by spectrophotometric method; method in brief: as §1
[4] = target: Urokinase-type plasminogen activator (Homo sapiens, UniProt P00749); test: Inhibition of human urokinase using pyro-Glu-Gly-Arg-pNA as substrate after 10 to 120 mins at 37 degC by spectrophotometric method; method in brief: as §1
[5] = Inhibition of human chymotrypsin using MeO-SucArg-Pro-Tyr-pNA as substrate after 10 to 120 mins at 37 degC by spectrophotometric method; method in brief: as §1
[6] = Half life in human liver microsomes; assay type: ADME, microsome
[7] = Half life in Beagle dog at 0.2 mg/kg, iv administered as 10 mins infusion or 0.23 mg/kg, po via gavage administered as cassette dose by LC-MS/MS method; assay type: ADME, organism-based, Canis lupus familiaris; conditions: in vivo
Method in brief: (§2)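 Dog PK vehicles as footnoted: iv in 70% PEG 400/20% water/10% ethanol; po either 70% PEG 400/20% TPGS/10% ethanol or the same PEG 400/water/ethanol vehicle used for iv.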

[8] = Volume of distribution at steady state in Beagle dog at 0.2 mg/kg, iv administered as 10 mins infusion or 0.23 mg/kg, po via gavage administered as cassette dose by LC-MS/MS method; assay type: ADME, organism-based, Canis lupus familiaris; conditions: in vivo, read-out: Vdss; method in brief: as §2
Canis familiaris [9] = test: Oral bioavailability in Beagle dog at 0.23 mg/kg administered via gavage as cassette dose by LC-MS/MS method; assay type: ADME, organism-based, Canis lupus familiaris; conditions: in vivo; method in brief: as §2
Canis familiaris [10] = test: AUC in Beagle dog at 0.23 mg/kg, po administered via gavage as cassette dose by LC-MS/MS method; assay type: ADME, organism-based, Canis lupus familiaris; conditions: in vivo; method in brief: as §2
[11] = Half life in dog liver microsomes; assay type: ADME, Canis lupus familiaris, microsome
[12] = Protein binding in dog plasma; assay type: ADME, cell-free, Canis lupus familiaris; conditions: read-out: PPB (converted)
[13] = Half life in Beagle dog at 0.21 mg/kg, iv administered as 10 mins infusion or 0.42 mg/kg, po via gavage administered as cassette dose by LC-MS/MS method; assay type: ADME, organism-based, Canis lupus familiaris; conditions: in vivo; method in brief: as §2
[14] = Volume of distribution at steady state in Beagle dog at 0.21 mg/kg, iv administered as 10 mins infusion or 0.42 mg/kg, po via gavage administered as cassette dose by LC-MS/MS method; assay type: ADME, organism-based, Canis lupus familiaris; conditions: in vivo, read-out: Vdss; method in brief: as §2
Canis familiaris [15] = test: Oral bioavailability in Beagle dog at 0.42 mg/kg administered via gavage as cassette dose by LC-MS/MS method; assay type: ADME, organism-based, Canis lupus familiaris; conditions: in vivo; method in brief: as §2
Canis familiaris [16] = test: AUC in Beagle dog at 0.42 mg/kg, po administered via gavage as cassette dose by LC-MS/MS method; assay type: ADME, organism-based, Canis lupus familiaris; conditions: in vivo; method in brief: as §2

Chain of Coagulation factor XI (P03951 19-387 limits assumed): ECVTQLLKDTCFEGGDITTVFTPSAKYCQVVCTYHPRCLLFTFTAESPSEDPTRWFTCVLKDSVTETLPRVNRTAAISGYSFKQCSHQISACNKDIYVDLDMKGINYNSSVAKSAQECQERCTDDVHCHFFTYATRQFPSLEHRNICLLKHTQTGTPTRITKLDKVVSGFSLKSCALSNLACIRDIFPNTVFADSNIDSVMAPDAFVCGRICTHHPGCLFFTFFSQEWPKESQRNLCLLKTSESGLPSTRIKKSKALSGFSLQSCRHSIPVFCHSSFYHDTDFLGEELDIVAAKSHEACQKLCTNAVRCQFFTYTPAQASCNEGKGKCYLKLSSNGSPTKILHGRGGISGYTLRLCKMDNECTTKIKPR
Chain of Coagulation factor XI (P03951 388-625 limits assumed): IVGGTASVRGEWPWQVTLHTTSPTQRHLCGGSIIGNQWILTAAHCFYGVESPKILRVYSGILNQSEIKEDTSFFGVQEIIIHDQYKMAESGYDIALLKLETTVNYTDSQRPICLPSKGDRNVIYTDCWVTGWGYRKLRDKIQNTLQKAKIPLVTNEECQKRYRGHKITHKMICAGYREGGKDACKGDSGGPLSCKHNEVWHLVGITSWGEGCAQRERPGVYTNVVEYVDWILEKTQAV
Chain of Coagulation factor IX (P00740 47-191 limits assumed): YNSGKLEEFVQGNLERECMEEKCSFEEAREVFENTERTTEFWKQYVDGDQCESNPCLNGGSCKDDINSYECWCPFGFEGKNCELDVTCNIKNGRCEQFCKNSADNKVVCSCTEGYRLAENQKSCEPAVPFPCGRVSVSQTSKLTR
Chain of Coagulation factor IX (P00740 227-461 limits assumed): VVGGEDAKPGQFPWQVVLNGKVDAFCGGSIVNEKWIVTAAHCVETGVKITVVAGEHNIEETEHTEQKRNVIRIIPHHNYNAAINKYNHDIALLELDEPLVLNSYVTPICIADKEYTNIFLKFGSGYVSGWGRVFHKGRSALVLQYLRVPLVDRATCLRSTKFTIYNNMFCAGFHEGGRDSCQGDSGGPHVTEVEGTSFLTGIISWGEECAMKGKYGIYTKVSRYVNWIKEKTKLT
Chain of Coagulation factor X (P00742 41-179 limits assumed): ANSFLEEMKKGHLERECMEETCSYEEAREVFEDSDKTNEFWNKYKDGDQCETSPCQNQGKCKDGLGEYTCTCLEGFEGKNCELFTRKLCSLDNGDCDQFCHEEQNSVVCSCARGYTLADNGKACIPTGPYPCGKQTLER
Chain of Coagulation factor X (P00742 235-488 limits assumed): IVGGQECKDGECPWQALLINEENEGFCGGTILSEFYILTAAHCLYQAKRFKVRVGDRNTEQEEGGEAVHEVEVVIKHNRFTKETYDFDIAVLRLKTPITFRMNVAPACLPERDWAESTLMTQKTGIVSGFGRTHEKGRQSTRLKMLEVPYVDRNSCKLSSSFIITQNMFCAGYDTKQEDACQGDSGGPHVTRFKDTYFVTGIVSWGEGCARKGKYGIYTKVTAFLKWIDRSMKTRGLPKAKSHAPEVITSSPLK
Chain of Plasma kallikrein (P03952 20-390 limits assumed): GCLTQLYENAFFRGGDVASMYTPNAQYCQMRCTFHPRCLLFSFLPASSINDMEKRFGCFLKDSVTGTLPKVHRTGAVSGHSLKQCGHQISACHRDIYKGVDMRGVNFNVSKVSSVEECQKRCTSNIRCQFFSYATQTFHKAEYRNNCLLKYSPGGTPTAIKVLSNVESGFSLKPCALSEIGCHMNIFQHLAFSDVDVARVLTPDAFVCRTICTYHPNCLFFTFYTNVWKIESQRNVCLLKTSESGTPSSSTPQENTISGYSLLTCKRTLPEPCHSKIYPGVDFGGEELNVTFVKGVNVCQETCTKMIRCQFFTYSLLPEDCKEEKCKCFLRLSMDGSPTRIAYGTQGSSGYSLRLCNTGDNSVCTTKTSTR
Chain of Plasma kallikrein (P03952 391-638 limits assumed): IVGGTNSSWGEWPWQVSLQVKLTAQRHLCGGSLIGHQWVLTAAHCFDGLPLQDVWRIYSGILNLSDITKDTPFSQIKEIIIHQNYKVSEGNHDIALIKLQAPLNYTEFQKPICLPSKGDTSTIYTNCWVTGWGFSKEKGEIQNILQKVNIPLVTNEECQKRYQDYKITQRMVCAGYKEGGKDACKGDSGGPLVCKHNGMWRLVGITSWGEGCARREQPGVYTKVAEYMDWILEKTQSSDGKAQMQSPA
Chain of Plasminogen (P00747 97-580 limits assumed): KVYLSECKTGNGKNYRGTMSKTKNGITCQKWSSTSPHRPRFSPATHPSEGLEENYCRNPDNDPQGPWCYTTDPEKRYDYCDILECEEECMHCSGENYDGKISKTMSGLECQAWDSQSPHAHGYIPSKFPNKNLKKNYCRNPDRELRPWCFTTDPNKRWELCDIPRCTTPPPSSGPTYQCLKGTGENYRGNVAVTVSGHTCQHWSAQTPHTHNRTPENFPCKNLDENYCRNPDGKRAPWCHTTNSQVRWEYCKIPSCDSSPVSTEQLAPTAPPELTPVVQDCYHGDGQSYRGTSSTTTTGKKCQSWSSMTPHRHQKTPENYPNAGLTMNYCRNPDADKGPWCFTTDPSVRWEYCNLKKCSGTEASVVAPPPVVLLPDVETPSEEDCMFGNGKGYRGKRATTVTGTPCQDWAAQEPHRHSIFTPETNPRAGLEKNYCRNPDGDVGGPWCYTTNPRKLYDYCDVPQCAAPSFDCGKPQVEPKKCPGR
Chain of Plasminogen (P00747 581-810 limits assumed): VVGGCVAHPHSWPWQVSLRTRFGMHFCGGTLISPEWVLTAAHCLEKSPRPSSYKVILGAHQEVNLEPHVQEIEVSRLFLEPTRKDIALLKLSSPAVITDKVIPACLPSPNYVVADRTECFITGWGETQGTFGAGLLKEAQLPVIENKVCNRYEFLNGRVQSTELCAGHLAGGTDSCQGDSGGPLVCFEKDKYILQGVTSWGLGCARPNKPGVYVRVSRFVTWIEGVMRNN
Chain of Tissue-type plasminogen activator (P00750 whole entry): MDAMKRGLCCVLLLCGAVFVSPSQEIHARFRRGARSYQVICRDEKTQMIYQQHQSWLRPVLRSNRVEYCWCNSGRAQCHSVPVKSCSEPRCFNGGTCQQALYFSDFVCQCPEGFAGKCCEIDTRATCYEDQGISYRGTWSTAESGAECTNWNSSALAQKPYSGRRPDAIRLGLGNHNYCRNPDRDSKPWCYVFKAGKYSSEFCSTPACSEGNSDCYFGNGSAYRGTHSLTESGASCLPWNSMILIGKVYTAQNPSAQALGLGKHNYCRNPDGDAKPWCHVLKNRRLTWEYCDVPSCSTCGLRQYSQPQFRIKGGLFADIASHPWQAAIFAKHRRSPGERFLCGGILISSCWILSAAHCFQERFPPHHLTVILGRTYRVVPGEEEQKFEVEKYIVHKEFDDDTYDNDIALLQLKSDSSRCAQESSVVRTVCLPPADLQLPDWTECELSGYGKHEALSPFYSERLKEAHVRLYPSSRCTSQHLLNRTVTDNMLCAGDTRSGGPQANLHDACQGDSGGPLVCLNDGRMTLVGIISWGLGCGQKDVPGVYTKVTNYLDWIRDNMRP
Chain of Vitamin K-dependent protein C (P04070 43-197 limits assumed): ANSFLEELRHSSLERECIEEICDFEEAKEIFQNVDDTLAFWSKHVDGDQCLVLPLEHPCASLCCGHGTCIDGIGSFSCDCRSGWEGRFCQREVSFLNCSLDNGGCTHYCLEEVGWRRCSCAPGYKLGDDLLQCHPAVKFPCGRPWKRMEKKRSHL
Chain of Vitamin K-dependent protein C (P04070 212-461 limits assumed): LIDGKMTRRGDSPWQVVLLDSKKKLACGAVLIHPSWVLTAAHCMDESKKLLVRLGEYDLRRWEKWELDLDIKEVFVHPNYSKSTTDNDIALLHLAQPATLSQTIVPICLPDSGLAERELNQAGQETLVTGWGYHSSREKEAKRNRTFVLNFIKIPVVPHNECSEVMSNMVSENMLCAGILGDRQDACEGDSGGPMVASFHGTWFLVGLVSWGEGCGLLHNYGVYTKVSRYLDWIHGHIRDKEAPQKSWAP

COC(=O)Nc1ccc(-c2nc([C@H](Cc3ccccc3)NC(=O)/C=C/c3cc(Cl)ccc3-n3cnnn3)[nH]c2Cl)cc1
Ki (Coagulation factor XI): 5.8 nM
EC1.5 (Plasma): 5.3 µM
Ki (Coagulation factor VII): > 13.4 µM
Ki (Coagulation factor IX): > 27.1 µM
Ki (Coagulation factor X): > 13.3 µM
Ki (Coagulation factor XII): > 3.05 µM
Ki (Prothrombin): > 11.5 µM
Ki [1]: > 10 µM
Ki (Plasma kallikrein): 0.519 µM
Ki [2]: > 21.5 µM
Ki (Plasminogen): > 15.2 µM
Ki [3]: > 6.15 µM
Ki [4]: > 15.1 µM
Ki [5]: > 4.53 µM

COC(=O)Nc1ccc2c(c1)NC(=O)CCCC[C@H](NC(=O)/C=C/c1cc(Cl)ccc1-n1cnnn1)c1nc-2c[nH]1
Ki (Coagulation factor XI): 1 nM
EC1.5 (Plasma): 0.3 µM
half-life [6]: 1.5 h
Ki (Coagulation factor VII): 3.19 µM
Ki (Coagulation factor IX): > 27.1 µM
Ki (Coagulation factor X): > 13.3 µM
Ki (Coagulation factor XII): > 3.05 µM
Ki (Prothrombin): > 11.5 µM
Ki [1]: 8.39 µM
Ki (Plasma kallikrein): 0.07 µM
Ki [2]: > 21.5 µM
Ki (Plasminogen): > 15.2 µM
Ki [3]: > 6.15 µM
Ki [4]: > 15.1 µM
Ki [5]: 3.94 µM
half-life [7]: 1 h
Vd [8]: 0.8 L/kg
F (Canis familiaris [9]): 6%
AUC (Canis familiaris [10]): 0.021 µM·h
half-life [11]: > 2 h
fraction unbound [12]: 0.098

COC(=O)Nc1ccc2c(c1)CCCCCC[C@H](NC(=O)/C=C/c1cc(Cl)ccc1-n1cnnn1)c1nc-2c[nH]1
Ki (Coagulation factor XI): 87 nM
EC1.5 (Plasma): >40 µM
half-life [13]: 3.2 h
Vd [14]: 0.7 L/kg
F (Canis familiaris [15]): 12%
AUC (Canis familiaris [16]): 0.458 µM·h
half-life [11]: > 2 h

COC(=O)Nc1ccc2c(c1)NCCC/C=C/C[C@H](NC(=O)/C=C/c1cc(Cl)ccc1-n1cnnn1)c1nc-2c[nH]1
Ki (Coagulation factor XI): 514 nM
half-life [6]: 0.283 h

COC(=O)Nc1ccc2c(c1)NC(=O)CC/C=C/C[C@H](NC(=O)/C=C/c1cc(Cl)ccc1-n1cnnn1)c1nc-2c(Cl)[nH]1
Ki (Coagulation factor XI): 0.03 nM
EC1.5 (Plasma): 0.28 µM
half-life [6]: 0.967 h

COC(=O)Nc1ccc2c(c1)NC(=O)CCCCC[C@H](NC(=O)/C=C/c1cc(Cl)ccc1-n1cnnn1)c1nc-2c(Cl)[nH]1
Ki (Coagulation factor XI): 0.47 nM
EC1.5 (Plasma): 0.92 µM
half-life [6]: 1.43 h

COC(=O)Nc1ccc2c(c1)CCCCCC[C@H](NC(=O)/C=C/c1cc(Cl)ccc1-n1cnnn1)c1nc-2c(Cl)[nH]1
Ki (Coagulation factor XI): 42 nM
EC1.5 (Plasma): 27 µM

COC(=O)Nc1ccc2c(c1)CCCCCCC[C@H](NC(=O)/C=C/c1cc(Cl)ccc1-n1cnnn1)c1nc-2c(Cl)[nH]1
Ki (Coagulation factor XI): 68 nM
EC1.5 (Plasma): 34 µM

C=CC[C@H](NC(=O)/C=C/c1cc(Cl)ccc1-n1cnnn1)c1nc(-c2ccc(NC(=O)OC)cc2NC(=O)CC)c[nH]1
Ki (Coagulation factor XI): 27 nM
EC1.5 (Plasma): 21 µM
half-life [6]: 0.2 h
